Measured values from ChEMBL document CHEMBL1137111, “Application of multi-component reactions to antimalarial drug discovery. Part 1: Parallel synthesis and antiplasmodial activity of new 4-aminoquinoline Ugi adducts” (Bioorg Med Chem Lett, 2004).

Columns and labels:
Assay type in all cases: functional, organism-based
[1] = test system: Plasmodium falciparum; assay: Antimalarial activity against chloroquine-sensitive Plasmodium falciparum D10
[2] = test system: Plasmodium falciparum; assay: Antimalarial activity against chloroquine-resistant Plasmodium falciparum K1
[3] = test system: Plasmodium falciparum; assay: Antimalarial activity against chloroquine-resistant Plasmodium falciparum W2
In short: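 W2 parasites in RPMI-1640 with 10% human serum, synchronized with 5% D-sorbitol. From ring stage, exposed 48 h to a concentration series added from DMSO stocks (≤0.1% DMSO; controls 0.1% DMSO). Fixed 48 h in 1% formaldehyde/PBS pH 7.4 at room temperature, stained with 1 nM YOYO-1, and parasitemia read by flow cytometry. IC50 from % control parasitemia by nonlinear regression, duplicate experiments.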

Structure (SMILES)	IC50 [1] [nM]	IC50 [2] [nM]	IC50 [3] [nM]
CC(C)(C)NC(=O)CN(CCCNc1ccnc2cc(Cl)ccc12)C(=O)c1cnccn1	1370	2290	1650
O=C(CN(CCNc1ccnc2cc(Cl)ccc12)C(=O)c1ccncc1)NC1CCCCC1	540	530	610
O=C(CN(CCNc1ccnc2cc(Cl)ccc12)C(=O)c1cnccn1)NC1CCCCC1	790	1350	> 10000
O=C(CN(CCCNc1ccnc2cc(Cl)ccc12)C(=O)c1ccncc1)NC1CCCCC1	230	70	1560
CC(C)(C)NC(=O)CN(CCNc1ccnc2cc(Cl)ccc12)C(=O)c1ccncc1	1060	1100	990
CC(C)(C)NC(=O)CN(CCCNc1ccnc2cc(Cl)ccc12)C(=O)c1ccncc1	> 20000	18200	3800
O=C(CN(CCCNc1ccnc2cc(Cl)ccc12)C(=O)c1ccc(O)cc1O)NC1CCCCC1	1670	3820	5930
O=C(CN(CCCNc1ccnc2cc(Cl)ccc12)C(=O)c1cnccn1)NC1CCCCC1	240	520	870
CC(C)(C)NC(=O)CN(CCNc1ccnc2cc(Cl)ccc12)C(=O)c1cnccn1	710	1130	1190
